# FLuc inh counter: inhibits firefly luciferase, flagging false hits in luciferase inhibition screens; actives 1.5% (n = 200,000); ATPLite firefly luciferase biochemical luminescence, 10 min; inhibition, % at 10 µM;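 active = inhibition above about 50% when tested at 10 µM, limit read from the data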
# Target sequence (P08659 whole entry, looked up): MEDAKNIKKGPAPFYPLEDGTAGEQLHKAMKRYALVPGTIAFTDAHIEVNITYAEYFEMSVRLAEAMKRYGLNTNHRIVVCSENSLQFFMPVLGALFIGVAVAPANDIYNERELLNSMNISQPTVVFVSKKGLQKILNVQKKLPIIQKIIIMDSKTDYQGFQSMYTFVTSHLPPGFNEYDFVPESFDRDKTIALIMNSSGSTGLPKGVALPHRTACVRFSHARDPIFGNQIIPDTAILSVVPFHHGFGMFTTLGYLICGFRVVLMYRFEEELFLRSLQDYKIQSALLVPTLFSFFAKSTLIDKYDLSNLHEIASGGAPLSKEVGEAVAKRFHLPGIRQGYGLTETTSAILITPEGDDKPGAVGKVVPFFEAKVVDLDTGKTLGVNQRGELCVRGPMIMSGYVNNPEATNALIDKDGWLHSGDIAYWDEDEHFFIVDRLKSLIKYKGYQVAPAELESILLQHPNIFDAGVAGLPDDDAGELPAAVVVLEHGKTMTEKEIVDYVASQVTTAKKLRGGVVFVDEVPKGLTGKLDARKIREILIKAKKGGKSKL
# STAT1 act: activators of IFN-gamma induced STAT1 signaling. NIH 3T3 STAT1-luciferase reporter, luminescence; 100% = IFN-gamma alone, no compound. activation (% of control), % at 5.5 µM. actives 2.6% (n = 200,000). AID 932;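 active = activation above the screen-wide mean activation plus 3 SD, cut at about 130% in these data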;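 note: raw ratio to IFN-gamma control signal so 100% means no change and 0% no light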
# Rad51 HR inh: Rad51 (human) homologous recombination inhibition; Q06609; hRad51 DNA strand exchange, fluorescence dequenching; inhibition, % at 10 µM; actives 0.085% (n = 200,000); AID 1385;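 active = inhibition above 40% at the single screening dose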;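 note: 0% = DMSO control wells and 100% = blanks with heterologous ssDNA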
#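 Test system: preformed human Rad51 ssDNA filaments. Compound dosing: single dose, 10 µM final compound. Incubation: filaments 15 min 37 °C, then compound 30 min. Technique: FRET fluorescence dequenching, excitation 485 nm, emission 520 nm. Read-out basis: percent inhibition from fluorescence, normalised to plate control and blank means. Benchmarks: plate controls and plate blanks.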
# NF-kB neuron act: compounds increasing NF-kB expression in human neuronal cells; NF-kB reporter expression; hits give high values; fold change at 12.5 µM; actives 1.6% (n = 190,000); in the data active = fold change above about 3.3
# APP 5'UTR act: APP 5'UTR luciferase reporter activation. SH-SY5Y APP 5'UTR luciferase reporter, luminescence; zero percent = DMSO vehicle wells. activation, % at 2 µM. actives 1% (n = 190,000). AID 1276;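 active = activation above a set limit, based on mean plus 3 SD of controls, cut at about 140% in these data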
# FLuc stim CS: affects firefly luciferase, flagging false hits in luciferase stimulation screens. activation factor at 10 µM. P08659. AID 1027. 200,000 tested, under 10 active. ATPlite luciferase biochemical, luminescence, 10 min; 0 = ATP-free wells, 1 = DMSO control;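 active = luciferase activation factor, scaled between plate controls, of at least 2 with compound at 10 µM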
#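 Assay system: Luciferase/luciferin detection reagent, cell-free biochemical luciferase assay / Also added: ATP substrate / Schedule: 10 min at ambient temperature / Measured by: luminescence measurement of luciferase light output / Benchmarks: low control with PBS replacing ATP, high control enzyme plus ATP without compound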
# The depositor's hits bear a star; . = no result given. Compounds with a hit are over-represented: about 3.9% of the library has one in this group of screens.
SMILES,FLuc inh counter,STAT1 act,Rad51 HR inh,NF-kB neuron act,APP 5'UTR act,FLuc stim CS
O=C(/C=C/Nc1ccc(S(=O)(=O)Nc2ncccn2)cc1)c1cccs1,.,.,19,.,.,.
COc1ccc2nc(C3CCCCC3)c3c(c2c1)CCC3,.,.,3,.,.,.
COc1cc(S(=O)(=O)N2CCN(c3ccccc3F)CC2)ccc1Cl,74*,103,2,0.95,12,0.3
CCCCn1nnc(NC(=O)c2sc3cc(Cl)ccc3c2Cl)n1,1,107,2,1.1,4,1
Cc1ccc(S(=O)(=O)N2CCOCC2)cc1N/N=C(\C#N)c1nc2ccccc2[nH]1,-2,99,-3,0.43,-19,1
Cc1ccc2cccc(S(=O)(=O)N3CCCc4ccccc43)c2n1,-5,100,-5,1.2,1,1.1
CCN(CC)S(=O)(=O)c1cccc(-n2c(O)c(C=Nc3ccccc3C(=O)O)c3ccccc3c2=O)c1,.,.,2,.,.,.
C#CCSc1nnc(-c2ccc(OC)cc2)o1,37,134*,-6,3,35,0.6
CC(C)(C)NC(=O)C(=O)NNC(=O)c1cccc([N+](=O)[O-])c1,10,109,14,1.3,7,0.9
CCCCCc1ccc(-c2ccc(OC)cc2)nc1,47,140*,29,3.4*,128,0.5
CCOC(=O)c1ccc(N/C=C/C(=O)c2ccco2)cc1,62*,121,.,5.2*,126,0.4
CC(C)CC(NC(N)=O)C(=O)Nc1ccc(Oc2ccccc2)cc1 (stereo not drawn),-6,102,3,0.87,3,1.1
O=C(Nc1ccc(F)cc1)c1nsc(Cl)c1Cl,29,138*,-12,5*,127,0.7
CCN1CCN(c2ccc(NC(=O)c3ccc(F)cc3)cc2Cl)CC1,2,113,-1,1.6,27,1
C=CCNc1ncnc2sc(SC)nc12,.,.,3,.,.,.
O=C(O)c1ccccc1Nc1ccc([N+](=O)[O-])cc1,-6,139*,-1,2.3,3,1.1
COc1ccc(Nc2nc(-c3ccccc3)c(C(=O)Nc3cccnc3)s2)cc1,0,113,-7,1.4,-9,1
N#Cc1c(NC(=O)CSc2nnc(-c3ccccc3)o2)sc2c1CCCC2,-10,122,-9,1.2,2,1.1
COc1ccc(/C=N\NC(=O)C2=NNC(=O)C2C)cc1 (stereo not drawn),69*,94,4,1.5,72,0.3
COc1ccc2nccc(C(N)=O)c2c1,.,.,7,.,.,.
COc1ccc2cc3cc(C(=O)NCCCN4CCc5ccccc5C4)sc3nc2c1,29,135*,-58,3.7*,106,0.7
COc1ccc(C2C=C(c3ccc(F)cc3)NC(=S)N2)cc1OC (stereo not drawn),-1,86,-1,0.95,2,1
Oc1c(Br)cc(C=Nc2ccc3nc(-c4ccccc4)[nH]c3c2)c(O)c1Br,56*,133*,.,0.83,70,0.4
Cc1nc(C)c(-c2csc(Nc3ccc(F)cc3)n2)s1,-8,142*,-6,1.2,75,1.1
N#Cc1cnc(Nc2nc3ccccc3o2)nc1-c1ccccc1,6,111,4,1.4,5,0.9
SMILES,FLuc inh counter,STAT1 act,Rad51 HR inh,NF-kB neuron act,APP 5'UTR act,FLuc stim CS
CCc1ccc(NC(=O)C(=O)NCc2ccccn2)cc1,10,132*,0,2.1,10,0.9
Cn1cccc1C(=O)C(=O)Nc1ccc(Cl)cc1,62*,120,-1,11*,186*,0.4
Cc1cc(C)nc(Oc2ccc(Br)cc2Br)n1,-6,142*,1,0.86,23,1.1
Cn1nnc2c(NCc3ccco3)nccc21,-3,95,-1,1.3,-1,1
COc1cccc(C(=O)/C=C2\Sc3ccccc3N2C)c1,79*,150*,10,1,214*,0.2
O=C(Nc1ccc2c(c1)OCO2)Nc1ccccn1,50*,148*,3,2.7,82,0.5
CCOc1ccc(-c2c(=O)n(OCc3ccc([N+](=O)[O-])cc3)c3ccccc3[n+]2[O-])cc1,-2,98,-8,0.98,0,1
O=C(Nc1cccnc1)Nc1ccc2c(c1)OCO2,50,120,7,1.9,0,0.5
Cc1csc2c(N3CCN(C(=O)c4ccc(C(C)(C)C)cc4)CC3)ncnc12,.,.,17,.,.,.
O=C(Nc1cc2c(cc1Cl)OCCCO2)c1ccco1,15,146*,.,2.4,50,0.9
COc1ccc(CN(C(=O)COc2ccccc2)c2ccccc2C(=O)O)cc1,.,.,-2,.,.,.
CCOc1cccc2cc(-c3cn4cc(C)ccc4n3)c(=O)oc12,68*,141*,-4,3.5*,-3,0.3
O=C(c1ccc(-c2ccc([N+](=O)[O-])cc2)o1)N1CCCCC1,24,128,7,4.8*,180*,0.8
COC(=O)c1ccc2nc(Nc3nc4ccc(F)cc4s3)sc2c1,12,43,-9,2,-43,0.9
Clc1ccc(-n2ncc3c(NCc4ccco4)ncnc32)cc1,6,150*,2,2.7,128,0.9
CC(C)(C)C(=O)Nc1ccc(N=Nc2ccccc2)cc1,90*,37,-4,1.1,114,0.1
S=C1NCCOCCOCCNC(=S)N2CCOCCOCCN1CCOCCOCC2,-4,99,16,1,7,1
CCCCNC(=S)Nc1ccc(F)cc1,.,.,8,.,.,.
COc1ccc(CN2C(=O)C(=O)N(CC(N)=O)C2=O)cc1,-2,102,22,1.3,-1,1
COc1ccc(NC(=O)c2cccc(F)c2)cc1Cl,15,130*,.,2.4,30,0.9
CCNC(=S)NNC(=O)c1cc(-c2cccnc2)nc2ccccc12,44,109,-4,1.2,-4,0.6
COc1ccc(-c2noc(CCc3ccccc3)n2)cc1,2,134*,11,1.6,40,1
COCCNC(=O)C1(C(F)(F)F)CC(CCCO)CCCO1 (stereo not drawn),.,.,4,.,.,.
Cn1nnc2cc(C(=O)Nc3ccccc3)ccc21,13,130*,3,1.8,28,0.9
C=CCNc1nnc(Sc2ncccc2[N+](=O)[O-])s1,1,75,-2,0.97,-4,1
COc1ccc(C(=O)CSc2ccc(-c3ccccc3)nn2)cc1,2,100,-2,1.3,8,1
Cn1/c(=N/N=C/c2ccc(N3CCOCC3)cc2)sc2ccccc21,23,129*,3,1.8,24,0.8
